Laboratory results from publication PMC3064895 (Cancer Chemotherapy and Pharmacology, 2010).
Entries after “also recorded” stand apart in the source; their conditions may differ. Read-outs that look alike come from different tables or passages of the source.

Tests used:
[1] = Supine blood pressure and heart rate; type: in vivo, patients with advanced cancer; conditions: for Mean (SD) maximal change from baseline in supine HR / Mean (SD) maximal change from baseline in supine diastolic BP / Mean (SD) maximal change from baseline in supine systolic BP: over 12-h period; for Mean increase from baseline in diastolic BP, individual patient / Mean increase from baseline in systolic BP, individual patient: patient with confirmed PR
[2] = cited from earlier work; for Incidence of treatment-emergent cardiac ischemia/infarction AEs: final safety analysis
[3] = observational study by Schmidinger et al.; cited from earlier work
[4] = Plasma pharmacokinetics at steady state of sorafenib; type: in vivo, patients with advanced cancer; conditions: for AUC / Cmax: geometric mean (% CV); for AUC: AUC(0–12), n = 14; for Cmax: C max
[5] = Safety: adverse events by NCI-CTCAE v3.0; type: in vivo, patients with advanced cancer; conditions: N = 53
Procedure, shortened: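 Patients with advanced cancer took the oral kinase inhibitor at 400 mg bid, continuously, in 28-day cycles. Safety, including laboratory tests, was checked at screening, at baseline and on day 1 of each cycle. Treatment-emergent AEs were graded by NCI-CTCAE v3.0 for incidence, severity, seriousness and drug relationship, and summarized descriptively for all patients with ≥1 dose.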

[6] = Day 1 of cycle 2, listed as Sorafenib
[7] = retrospective analysis of 18 studies of sorafenib monotherapy
[8] = human, plasma, oral, 400 mg, plasma, Day 1 of cycle 2, sorafenib 400 mg bid
[9] = human, plasma, oral, 400 mg, plasma, Day 1 of cycle 5, sorafenib 400 mg bid
[10] = plasma, Day 1 of cycle 2, sorafenib 400 mg bid
[11] = plasma, Day 1 of cycle 5, sorafenib 400 mg bid

With CNC(=O)c1cc(Oc2ccc(NC(=O)Nc3ccc(Cl)c(C(F)(F)F)c3)cc2)ccn1 [sorafenib] the “Mean (SD) change from baseline in supine HR” value (from here on “Mean (SD) change from baseline”) ([1]; 2 h post-dose, Day 1 of cycle 2) was −5.4 (9.2) bpm, the “Mean (SD) change from baseline” value ([1]; 2 h post-dose, Day 1 of cycle 5) was −0.03 (7.1) bpm and the “Mean (SD) change from baseline” value ([1]; 4 h post-dose, Day 1 of cycle 2) was −4.0 (8.8) bpm. For the same molecule, the “Mean (SD) change from baseline” value ([1]; 4 h post-dose, Day 1 of cycle 5) was 0.1 (9.2) bpm, the “Mean (SD) change from baseline” value ([1]; 6 h post-dose, Day 1 of cycle 2) was −6.0 bpm and the “Mean (SD) change from baseline” value ([1]; 6 h post-dose, Day 1 of cycle 2, listed as Sorafenib) was −6.0 (8.9) bpm. For the same molecule, the “Mean (SD) change from baseline” value ([1]; 6 h post-dose, Day 1 of cycle 5) was 0 (8.7) bpm, the “Mean (SD) change from baseline” value ([1]; 8 h post-dose, Day 1 of cycle 2) was −4.2 (11.3) bpm and the “Mean (SD) change from baseline” value ([1]; 8 h post-dose, Day 1 of cycle 5) was 0.7 (8.6) bpm. The “Mean (SD) change from baseline” value ([1]; 12 h post-dose, Day 1 of cycle 2) was −5.8 (13.3) bpm, the “Mean (SD) change from baseline” value ([1]; 12 h post-dose, Day 1 of cycle 5) was 1.6 (10.0) bpm and the “Patients with BP ≥150/90 mm Hg at t max” value ([1]; Day 1 of cycle 5, sorafenib 400 mg bid) was 2 n (%). The “Mean (SD) change from baseline” value ([1]; Pre-dose, Day 1 of cycle 2) was −4.4 (8.1) bpm, the “Mean (SD) change from baseline” value ([1]; Pre-dose, Day 1 of cycle 5) was −2.9 (10.0) bpm and the “Patients who exceeded 150/90 mm Hg (both systolic and diastolic)” value ([1]; after 1 cycle) was “Four”. For the same molecule, the “Patients who exceeded a systolic reading of 150 mm Hg only” value ([1]; after 1 cycle) was 4 patients, the “Patients with a diastolic reading surpassing 90 mm Hg only” value ([1]; after 1 cycle) was 2 patients and the “Patients who had become hypertensive” value ([1]; after 1 cycle (6% at baseline)) was “Thirty-two”. For the same molecule, the “Increase in both systolic and diastolic BP at t max” value ([1]; after both 1 and 4 cycles) was 11–12 mm Hg, the Patients hypertensive ([1]; at cycle 4) was 13% and the “Mean (SD) change from baseline” value ([1]; at t max, Day 1 of cycle 2) was −6.6 bpm. For the same molecule, the “Mean (SD) change from baseline” value ([1]; at t max, Day 1 of cycle 2, listed as Sorafenib) was −6.6 (10.6) bpm, the “Mean (SD) change from baseline” value ([1]; at t max, Day 1 of cycle 5) was −3.3 bpm and the “Mean (SD) change from baseline” value ([1]; at t max, Day 1 of cycle 5, listed as Sorafenib) was −3.3 (7.3) bpm. For the same molecule, the “Patients who started receiving antihypertensive medications during treatment” value ([1]; during treatment with sorafenib) was “Three”, the “Mean (SD) maximal change from baseline in supine HR” value ([1]; Day 1 of cycle 2) was 2.9 (±8.2) bpm and the “Mean (SD) maximal change from baseline in supine diastolic BP” value ([1]; Day 1 of cycle 2) was 19.8 (±9.0) mm Hg. The “Mean (SD) maximal change from baseline in supine systolic BP” value ([1]; Day 1 of cycle 2) was 27.7 (±18.5) mm Hg, the “Mean (SD) maximal change from baseline in supine HR” value [1, 6] was 2.9 (8.2) bpm and the “Mean (SD) maximal change from baseline in supine diastolic BP” value [1, 6] was 19.8 (9.0) mm Hg. The “Mean (SD) maximal change from baseline in supine systolic BP” value [1, 6] was 27.7 (18.5) mm Hg, the “Mean (SD) maximal change from baseline in supine HR” value ([1]; Day 1 of cycle 5) was 8.3 (±6.8) bpm and the “Mean (SD) maximal change from baseline in supine diastolic BP” value ([1]; Day 1 of cycle 5) was 22.0 (11.2) mm Hg. The “Mean (SD) maximal change from baseline in supine systolic BP” value ([1]; Day 1 of cycle 5) was 24.8 (14.4) mm Hg, the “Mean (SD) maximal change from baseline in supine HR” value ([1]; Day 1 of cycle 5, listed as Sorafenib) was 8.3 (6.8) bpm and the “Mean increase from baseline in diastolic BP, individual patient” value ([1]; after 1 cycle) was 31.0 mm Hg. For the same molecule, the “Mean increase from baseline in systolic BP, individual patient” value ([1]; after 1 cycle) was 44.5 mm Hg, the “Mean increase from baseline in diastolic BP, individual patient” value ([1]; after 4 cycles) was 40.8 mm Hg and the “Mean increase from baseline in systolic BP, individual patient” value ([1]; after 4 cycles) was 29.3 mm Hg. For the same molecule, the “Patients reporting cardiac ischemia/infarction AEs” value ([2]; RCC phase III, patients who crossed over from placebo to sorafenib) was 1.4%, the “Incidence of treatment-emergent cardiac ischemia/infarction AEs” value ([2]; randomized phase III HCC study, placebo […]) was 2.7% and the “Incidence of treatment-emergent cardiac ischemia/infarction AEs” value ([2]; randomized phase III RCC study, placebo 0.4%) was 2.9%. For the same molecule, the “Overall rate of CHF” value [2, 7] was 1.6%, the “Overall rate of MI” value [2, 7] was 1.5% and the Treatment-emergent hypertension [2, 7] was 18.6%. The “Incidence of ≥10 LVEF(%) reduction” value [3] was 5%, the Tmax ([4]; human, plasma, oral, 400 mg) was 2 h and the AUC [4, 8] was 42800 ng·h/mL. The AUC [4, 9] was 36000 ng·h/mL, the Cmax [4, 8] was 5400 ng/mL and the Cmax [4, 9] was 4300 ng/mL. The “AUCnorm, geometric mean (% CV)” value [4, 10] was 7.5 (48.4) kg h/L, the “C max,norm, geometric mean (% CV)” value [4, 10] was 1.0 (64.9) kg/L and the “C trough, geometric mean (% CV)” value [4, 10] was 4.1 (73.6) mg/L. For the same molecule, the “C trough,norm, geometric mean (% CV)” value [4, 10] was 0.7 (85.4) kg/L, the “AUCnorm, geometric mean (% CV)” value [4, 11] was 6.3 (69.8) kg h/L and the “C max,norm, geometric mean (% CV)” value [4, 11] was 0.8 (72.5) kg/L. The “C trough, geometric mean (% CV)” value [4, 11] was 3.2 (73.8) mg/L, the “C trough,norm, geometric mean (% CV)” value [4, 11] was 0.6 (83.8) kg/L and the “t max, median (range)” value [4, 11] was 2.00 (0–8.05) h. For the same molecule, the “Relationship between PK parameters (AUC(0–12), C max) and cardiovascular safety parameters (QT/QTc, LVEF, BP, HR)” value ([4]; sorafenib and its main metabolites, any time point, data not shown) was “No correlation; also recorded: No relationship was observed”, the “Alopecia, drug-related, Grade ≥3” value [5] was 0 (0) n (%) and the “Alopecia, drug-related, all grades” value [5] was 13 (25) n (%). For the same molecule, the “Dermal change, drug-related, Grade ≥3” value [5] was 0 (0) n (%), the “Dermal change, drug-related, all grades” value [5] was 6 (11) n (%) and the “Dermatology—other, drug-related, Grade ≥3” value [5] was 1 (2) n (%). The “Dermatology—other, drug-related, all grades” value [5] was 7 (13) n (%).
